Reference: ChEMBL document CHEMBL1158546, “Discovery of novel and potent leukotriene B4 receptor antagonists. Part 1” (J Med Chem, 2010)
≈ marks a conversion by molar mass, not a printed value. Calls of active or inactive are those of the source. The rule behind the calls is not given here.

Legend:
[1] = target: T1, Leukotriene B4 receptor 2 (Homo sapiens, UniProt Q9NPC1); experiment: Antagonist activity at FLAG-tagged human BLT2 receptor expressed in HEK293 cells assessed as inhibition of LTB4-stimulated calcium mobilization preincubated for 10 mins before LTB4 challenge; type: functional, cell-based
T1 sequence (Q9NPC1 whole entry): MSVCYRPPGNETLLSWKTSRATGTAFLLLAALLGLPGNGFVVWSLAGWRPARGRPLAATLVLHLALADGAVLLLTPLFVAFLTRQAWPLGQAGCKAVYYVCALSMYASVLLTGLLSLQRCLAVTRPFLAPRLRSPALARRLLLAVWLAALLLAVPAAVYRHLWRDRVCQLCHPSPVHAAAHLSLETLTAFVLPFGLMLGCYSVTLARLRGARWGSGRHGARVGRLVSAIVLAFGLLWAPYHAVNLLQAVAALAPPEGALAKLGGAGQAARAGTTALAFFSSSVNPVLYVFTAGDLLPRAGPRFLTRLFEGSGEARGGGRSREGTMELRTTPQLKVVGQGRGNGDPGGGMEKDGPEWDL

Cytochrome P450 2D6 = Cytochrome P450 2D6 (Homo sapiens, UniProt P10635); experiment: Inhibition of CYP2D6 fluorescence method; type: ADME
In short: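 High-throughput CYP panel covering 1A2, 2D6, 2C9, 2C19 and 3A4, using fluorogenic substrates. IC50 was determined in μM.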

[2] = Tmax in Sprague-Dawley rat at 10 mg/kg, po; type: ADME, organism-based; parameters: dose 10 mg/kg, route oral; details: in vivo
In short: (§1)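 Rat single-dose PK, n = 3, with oral dosing at 10 mg/kg and intravenous dosing at 2.5 or 5 mg/kg.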

[3] = Clearance in Sprague-Dawley rat at 5 mg/kg, iv; type: ADME, organism-based; parameters: dose 5 mg/kg, route intravenous; details: in vivo; in short: as §1
Cavia porcellus = experiment: Antiinflammatory activity against LTB4-evoked eosinophilic pulmonary inflammation in Hartley guinea pig at 10 mg/kg, po after 1 hr treated before LTB4 challenge; type: functional, organism-based; parameters: dose 10 mg/kg
In short: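 Male Hartley guinea pigs (250-350 g) were dosed orally with 10 mg/kg in 2% Klucel LF/0.1% Tween-80. One hour later they were exposed to 10 μg/mL LTB4 aerosol for 20 min. BAL (3 × 5 mL HBSS) was done 2 h after challenge under pentobarbital. Cells were counted, and differentials of at least 300 cells were taken on Wright-stained cytospins. Analysis by two-way ANOVA/Bonferroni; 4-20 animals per group.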

Rattus norvegicus [4] = experiment: Toxicity in rat assessed as aspartate aminotransferase level at 40 mg/kg, po qd treated for 14 days; type: organism-based; parameters: dose 40 mg/kg, route oral; details: in vivo, 336 h
In short: (§2)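 Male Han-Wistar rats (200-230 g), n = 4 per group, were given 40 or 400 (mg/kg)/day orally for 14 days in 2% Klucel LF/0.1% Tween-80 versus vehicle. Body weight was recorded at pretreatment and on days 1, 8 and 14, and food intake weekly. Clinical chemistry was sampled on day 5 and at necropsy. Organs were formalin-fixed and H&E stained. Data are given as mean ± SD and analysed by Bartlett's test.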

[5] = AUC (0 to 24hrs) in rat at 40 mg/kg, po qd treated for 14 days; type: ADME, organism-based; parameters: time < 24 hr, dose 40 mg/kg, route oral; details: plasma
In short: (§3)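 Male Han-Wistar rats (200-230 g) dosed orally once daily for 14 days in 2% Klucel LF/0.1% Tween-80 in water, n = 4 per group. Blood was taken from the retro-orbital sinus under isoflurane/O2 anesthesia, and plasma was separated by cold centrifugation and stored at -70 C until analysis. Exposure values refer to day 14.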

[6] = AUC(0 to 24hrs) in rat at 400 mg/kg, po qd treated for 14 days; type: ADME, organism-based; parameters: time < 24 hr, dose 400 mg/kg, route oral; details: plasma; in short: as §3
[7] = Cmax in rat at 40 mg/kg, po qd treated for 14 days; type: ADME, organism-based; parameters: dose 40 mg/kg, route oral; details: in vivo; in short: as §3
[8] = Cmax in rat at 400 mg/kg, po qd treated for 14 days; type: ADME, organism-based; parameters: dose 400 mg/kg, route oral; details: in vivo; in short: as §3
Rattus norvegicus [9] = experiment: Toxicity in rat assessed as effect on body weight at 400 mg/kg, po qd treated for 14 days; type: organism-based; parameters: dose 400 mg/kg, route oral; details: in vivo, 336 h; in short: as §2
Rattus norvegicus [10] = experiment: Toxicity in rat assessed as effect on food consumption at 400 mg/kg, po qd treated for 14 days; type: organism-based; parameters: dose 400 mg/kg, route oral; details: in vivo, 336 h; in short: as §2
Rattus norvegicus [11] = experiment: Hepatotoxicity in rat assessed as increase in ALT level at 40 mg/kg, po qd after 15 days; type: toxicity, organism-based; parameters: dose 40 mg/kg, route oral; details: in vivo, 360 h; in short: as §2
[12] = Lipophilicity, log D of compound at pH 7.4; details: buffer
[13] = Solubility of compound in small intestinal contents in the fed state at pH 5; type: ADME
In short: (§4)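 Solubility measured in simulated intestinal fluid at pH 5.0 (fed) or pH 6.5 (fasted), reported in μg/mL.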

[14] = Solubility of compound in small intestinal contents in the fasted state at pH 6.5; type: ADME; in short: as §4
[15] = target: T2, Voltage-gated inwardly rectifying potassium channel KCNH2 (Homo sapiens, UniProt Q12809); experiment: Inhibition of human ERG expressed in CHO cells assessed as reduction of current amplitude
[16] = target: T2, Voltage-gated inwardly rectifying potassium channel KCNH2; experiment: Inhibition of human ERG expressed in CHO cells at 3 uM assessed as reduction of current amplitude
Cytochrome P450 2C9 = Cytochrome P450 2C9 (Homo sapiens, UniProt P11712); experiment: Inhibition of CYP2C9 by LC/MS method; type: ADME
Hepatocyte [17] = experiment: Metabolic stability in human hepatocytes assessed as compound metabolized after 3 hrs; type: ADME, cell-based
In short: (§5)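 Cryopreserved hepatocytes at 1.5 million cells/mL (pooled human male/female N = 10, male CD1 mouse, SD rat, beagle dog, cyno monkey) were incubated in Leibovitz medium with 1% FBS and 10 μM substrate. Incubation ran 3 h at 37 C with shaking and was stopped with methanol. Cell-free controls used hepatocyte incubation medium. Parent and metabolites were quantified by UV peak area at 232-242 nm, assuming equal extinction coefficients.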

[18] = Metabolic stability in CD1 mouse hepatocytes assessed as compound metabolized after 3 hrs; type: ADME, cell-based, Hepatocyte; in short: as §5
Hepatocyte [19] = experiment: Metabolic stability in Sprague-Dawley rat hepatocytes assessed as compound metabolized after 3 hrs; type: ADME, cell-based; in short: as §5
[20] = Metabolic stability in Beagle dog hepatocytes assessed as compound metabolized after 3 hrs; type: ADME, cell-based, Canis lupus familiaris, Hepatocyte; in short: as §5
[21] = Metabolic stability in cynomolgus monkey hepatocytes assessed as compound metabolized after 3 hrs; type: ADME, cell-based, Macaca fascicularis, Hepatocyte; in short: as §5
[22] = Metabolic stability of compound assessed as remaining level in cell free assay; type: ADME; in short: as §5
Rattus norvegicus [23] = experiment: Metabolic stability of compound in rat plasma assessed as acylglucuronide isomers formed at 400 mg/kg, po; details: in vivo

T2 sequence (Q12809 whole entry): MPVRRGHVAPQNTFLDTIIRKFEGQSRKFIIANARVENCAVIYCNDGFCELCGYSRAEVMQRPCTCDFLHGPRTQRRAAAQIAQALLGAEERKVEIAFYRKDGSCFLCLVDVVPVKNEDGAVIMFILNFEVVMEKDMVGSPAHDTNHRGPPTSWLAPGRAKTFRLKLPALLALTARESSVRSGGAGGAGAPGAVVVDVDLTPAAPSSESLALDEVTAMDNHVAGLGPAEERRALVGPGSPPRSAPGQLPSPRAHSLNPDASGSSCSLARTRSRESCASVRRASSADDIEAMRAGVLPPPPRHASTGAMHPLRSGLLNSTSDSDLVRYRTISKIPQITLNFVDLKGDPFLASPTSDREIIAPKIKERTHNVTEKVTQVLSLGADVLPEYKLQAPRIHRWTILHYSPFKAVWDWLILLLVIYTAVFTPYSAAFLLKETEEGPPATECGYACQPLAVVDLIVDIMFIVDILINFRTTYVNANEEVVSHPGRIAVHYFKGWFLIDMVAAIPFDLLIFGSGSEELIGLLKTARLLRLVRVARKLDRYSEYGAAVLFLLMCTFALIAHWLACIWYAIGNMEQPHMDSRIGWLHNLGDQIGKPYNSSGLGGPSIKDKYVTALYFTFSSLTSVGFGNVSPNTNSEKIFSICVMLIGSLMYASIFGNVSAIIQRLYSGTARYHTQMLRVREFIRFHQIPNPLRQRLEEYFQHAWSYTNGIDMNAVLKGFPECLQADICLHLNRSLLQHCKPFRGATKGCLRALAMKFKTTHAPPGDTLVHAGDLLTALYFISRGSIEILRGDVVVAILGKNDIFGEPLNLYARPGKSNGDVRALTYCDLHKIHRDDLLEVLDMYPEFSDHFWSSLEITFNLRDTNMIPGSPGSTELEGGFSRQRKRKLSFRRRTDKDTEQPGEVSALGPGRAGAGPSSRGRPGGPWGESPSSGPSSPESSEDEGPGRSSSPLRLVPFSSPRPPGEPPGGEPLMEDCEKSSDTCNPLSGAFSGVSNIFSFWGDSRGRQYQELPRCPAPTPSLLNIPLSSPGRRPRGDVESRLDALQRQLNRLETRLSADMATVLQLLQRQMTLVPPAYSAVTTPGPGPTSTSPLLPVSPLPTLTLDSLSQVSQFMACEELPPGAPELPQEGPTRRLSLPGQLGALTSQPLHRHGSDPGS
Sequence of Cytochrome P450 2D6 (P10635 whole entry): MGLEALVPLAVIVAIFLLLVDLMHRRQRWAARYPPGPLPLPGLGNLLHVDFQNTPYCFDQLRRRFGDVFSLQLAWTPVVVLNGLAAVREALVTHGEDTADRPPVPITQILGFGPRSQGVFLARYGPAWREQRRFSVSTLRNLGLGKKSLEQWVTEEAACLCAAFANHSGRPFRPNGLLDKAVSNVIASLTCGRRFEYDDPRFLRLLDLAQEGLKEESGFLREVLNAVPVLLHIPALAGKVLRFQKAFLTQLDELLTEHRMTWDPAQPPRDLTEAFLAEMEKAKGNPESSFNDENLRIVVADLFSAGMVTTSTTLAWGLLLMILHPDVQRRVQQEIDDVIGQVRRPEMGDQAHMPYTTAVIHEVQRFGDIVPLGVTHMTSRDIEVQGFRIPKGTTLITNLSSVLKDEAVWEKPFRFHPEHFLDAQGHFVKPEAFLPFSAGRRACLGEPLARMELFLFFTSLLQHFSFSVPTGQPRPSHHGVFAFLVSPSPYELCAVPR
Sequence of Cytochrome P450 2C9 (P11712 whole entry): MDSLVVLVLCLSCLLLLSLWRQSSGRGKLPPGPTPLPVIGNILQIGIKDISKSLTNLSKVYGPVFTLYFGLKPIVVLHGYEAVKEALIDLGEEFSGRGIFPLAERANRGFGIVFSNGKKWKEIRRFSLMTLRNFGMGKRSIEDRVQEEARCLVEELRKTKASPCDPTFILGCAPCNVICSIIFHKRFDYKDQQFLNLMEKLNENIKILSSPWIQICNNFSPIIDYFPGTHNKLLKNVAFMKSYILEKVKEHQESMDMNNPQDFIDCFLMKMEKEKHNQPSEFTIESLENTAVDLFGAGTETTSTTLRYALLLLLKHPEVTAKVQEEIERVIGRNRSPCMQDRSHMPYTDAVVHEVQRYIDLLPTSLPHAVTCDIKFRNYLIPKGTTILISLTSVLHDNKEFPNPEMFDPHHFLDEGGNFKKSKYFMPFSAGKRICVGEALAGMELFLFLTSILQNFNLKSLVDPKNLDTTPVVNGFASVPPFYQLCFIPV

IC50 [1] [µM]	IC50 (Cytochrome P450 2D6) [µM]	Tmax [2] [h]	clearance [3] [mL/min/kg]	SMILES	Activity (Cavia porcellus)	Activity (Rattus norvegicus [4])	Activity (Rattus norvegicus [9])	Activity (Rattus norvegicus [10])	Activity (Rattus norvegicus [11]) [IU/L]	further results
0.194	> 7.5	5	11.6	O=C(O)CCCOc1cccc(CCCCCCOc2cc(-c3cccc(F)c3)cc(-c3ccc4c(c3)OCO4)c2)c1CCC(=O)O	Active	Non-toxic	Non-toxic	Non-toxic	35	AUC at 24 h [5]: 80.6 µg·h/mL; AUC at 24 h [6]: 1870 µg·h/mL; Cmax [7]: 11.3 µg/mL; Cmax [8]: 124 µg/mL
0.164	> 7.5	3	5.47	O=C(O)CCCOc1cccc(CCCCCCOc2cc(-c3ccsc3)cc(-c3ccc4c(c3)OCO4)c2)c1CCC(=O)O	Active	Non-toxic	Non-toxic	Non-toxic	38	logD [12]: 2.34; solubility [13]: 32.9 µg/mL (≈ 52.2 µM); solubility [14]: 34.6 µg/mL (≈ 54.9 µM); IC50 [15]: > 3 µM; INH [16]: Not Active; IC50 (Cytochrome P450 2C9): 22.5 µM; Activity (Hepatocyte [17]): 17.3%; Activity [18]: 16.9%; Activity (Hepatocyte [19]): 20.4%; Activity [20]: 27.8%; Activity [21]: 7.7%; Activity [22]: 100%; Stability (Rattus norvegicus [23]): 6%
